High-throughput results from PubChem BioAssay.
DNMT1 block – human DNMT1 methyltransferase inhibitors, primary screen, biochemical, molecular beacon, fluorescence, HinP1I cleavage, uHTS; AID 588458, 2011; inhibition (reported as % activation of signal), % at 10 µM; actives 0.83% (n = 360,000); DNA (cytosine-5)-methyltransferase 1 (Homo sapiens), P26358; in the data active means inhibition above about 50%
STEP block – STEP phosphatase inhibitors, primary screen, biochemical, fluorescence intensity, uHTS; inhibition, % at 20 µM; AID 588621, 2011; recombinant STEP, OMFP fluorogenic substrate; actives 0.25% (n = 360,000);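 active means inhibition at 20 µM, scaled per plate between control wells, above about 37%, limit read from the data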
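Assay system: isolated STEP enzyme. Buffer or medium: pH 6.0 Bis-Tris with DTT and Tween 20. Also added: fluorogenic phosphatase substrate OMFP at 25 µM final. Dosing: 20 µM, 1% DMSO. Timing: 20 min reaction, room temperature, in the dark. Measured by: fluorescence intensity, excitation 480 nm, emission 540 nm. Evaluation: normalized % inhibition.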
Scp-1 inhibitor – Scp-1 phosphatase inhibitors, primary screen, biochemical, colorimetric, uHTS; Carboxy-terminal domain RNA polymerase II polypeptide A small phosphatase 1 (Homo …; Recombinant Scp1, phosphopeptide, malachite green phosphate absorbance; inhibition, % at 20 µM; actives 0.88% (n = 340,000); AID 493091, 2011;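 active means inhibition above about 50% at 20 µM, limit read from the data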
Target sequence (Q9GZU7 76-261 limits assumed): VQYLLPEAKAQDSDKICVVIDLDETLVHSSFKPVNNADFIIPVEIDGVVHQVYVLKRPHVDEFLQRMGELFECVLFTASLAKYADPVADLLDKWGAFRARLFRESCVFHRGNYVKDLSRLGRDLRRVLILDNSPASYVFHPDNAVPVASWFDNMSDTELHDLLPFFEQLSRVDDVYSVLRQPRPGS
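Test system – truncated SCP-1 phosphatase (76-261aa) · Reagent – Phosphorylated 17-residue peptide substrate · Incubation – 45 min room-temperature reaction, 5 min colour, 30 min stabiliser · Detection – colorimetric phosphate reagent with accelerator and stabiliser, absorbance at 630 nm · Measure – % inhibition at 20 µM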
LMPTP block – LMPTP phosphatase inhibitors, primary screen, biochemical, fluorescence intensity, uHTS | Low molecular weight phosphotyrosine protein phosphatase (Homo sapiens), P24666 | recombinant LMPTP-A, OMFP fluorogenic substrate | inhibition, % at 20 µM | actives 0.22% (n = 360,000) | AID 651560, 2012;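 active means compounds that cut the enzyme signal by at least half of the control window in the single-dose screen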
Target sequence (P24666 whole entry, looked up): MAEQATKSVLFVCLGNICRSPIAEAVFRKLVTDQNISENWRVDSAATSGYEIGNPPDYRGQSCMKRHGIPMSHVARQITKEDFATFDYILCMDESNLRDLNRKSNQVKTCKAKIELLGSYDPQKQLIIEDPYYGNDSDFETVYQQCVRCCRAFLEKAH
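test system = LMPTP-A | amount = 0.625 nM LMPTP-A final | reagent = fluorogenic phosphatase substrate OMFP at 400 µM final | incubation = 50 min at room temperature | benchmarks = no-enzyme low control, uninhibited high control | medium = Bis-Tris pH 6.0, DTT, detergent | signal = fluorescence intensity of OMFP turnover product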
SUMO1 PPI mod – modulators of SUMO1 protein-protein interactions, primary screen, biochemical, uHTS. AID 602429, 2012. SUMO1 binding to a labelled peptide, TR-FRET, 1 h. inhibition, % at 20 µM. Small ubiquitin-related modifier 1 (Homo sapiens), P63165. actives 0.33% (n = 360,000); in the data active means inhibition above about 37%
Target sequence (P63165 whole entry, looked up): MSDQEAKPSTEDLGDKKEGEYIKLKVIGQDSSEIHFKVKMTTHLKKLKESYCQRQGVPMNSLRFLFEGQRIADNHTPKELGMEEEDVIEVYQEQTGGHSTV
Of the large screens only hits and unclear results are named; the others gave an inactive call; ! = not confirmed by another sample. Shown are actives, neighbours in structure and some others; about 1.7% of the full set was active somewhere.

CC(CNC(=O)COc1ccc2c(c1)OCO2)c1ccccc1 (centres undefined)	none
C[C@]12C=CC(=O)C=C1CC[C@@H]1C2=CC[C@]2(C)[C@@H](C(=O)CN3CCN(c4cc(N5CCCC5)nc(N5CCCC5)n4)CC3)CC[C@@H]12	DNMT1 block 60.6
CCc1ccccc1NC(=O)c1cccc(NC(=O)/C=C/c2ccco2)c1	none
CCc1nc2ccc(C(=O)NCCc3ccccn3)cn2c1N(C)Cc1cccs1	none (no result: Scp-1 inhibitor)
O=C(Nc1ccc(N2CCN(C(=O)c3ccccc3F)CC2)cc1)c1cncc(Br)c1	none
CCCCN(C(=O)c1cc(S(=O)(=O)N2CCCCCC2)ccc1OC)c1ccccc1	SUMO1 PPI mod 59.9
COCCn1c(SCC(=O)NC2CCCC(C)C2C)nc2ccccc2c1=O (centres undefined)	none
CC1CCCN(C(=O)c2ccc3c(=O)n4nc(Nc5ccccc5)sc4nc3c2)C1 (centres undefined)	none (no result: Scp-1 inhibitor)
Cc1cc(-c2csc(NCc3ccccc3)n2)c(C)n1C	DNMT1 block 75
O=C(NCc1ccccn1)c1ccc2c(=O)n3nc(Nc4ccccc4)sc3nc2c1	SUMO1 PPI mod 52
Cc1ccc(C(=O)Nc2nccs2)cc1	none
N=C1/C(=C\c2ccc(-c3cccc(C(=O)O)c3)o2)C(=O)N=C2SC=C(c3ccccc3)N12	DNMT1 block 90.3, Scp-1 inhibitor 72.5, LMPTP block 79.6, SUMO1 PPI mod 89.3
CCOC(=O)C1=C(C)N=c2sc(=Cc3ccc(OCC(=O)O)cc3)c(=O)n2C1c1ccc(SC)cc1 (centres undefined)	DNMT1 block 89, STEP block 94, LMPTP block 65, SUMO1 PPI mod 107 (no result: Scp-1 inhibitor)
Cc1cc(C)n2c(NC3CCCC3)c(-c3ccc(F)cc3)nc2n1	none (no result: DNMT1 block, STEP block, Scp-1 inhibitor)
Cc1cc(Br)cn2c(Cc3ccsc3)c(-c3ccc(Cl)cc3)nc12	none (no result: Scp-1 inhibitor)
COC(=O)c1cccc(Nc2nc(-c3cccnc3)nc3ccccc23)c1	SUMO1 PPI mod 46.1
Nc1cccc2c1C(=O)N(CCOc1ccccc1F)C2=O	Scp-1 inhibitor 56.1
COc1ccc(C2C(C(C)=O)=C(C)Nc3ncnn32)cc1 (centres undefined)	none
Cc1ccc(Cl)cc1NC(=S)N1CCCCCC1	none
COc1cc2c(C#N)c(N3CCc4ccccc4C3)nc(N)c2c(N)n1	SUMO1 PPI mod 46.6
O=[N+]([O-])c1ccc(O)c(/C=N/Nc2ncnc3c2cnn3-c2ccccc2)c1	LMPTP block 50.1
O=C(c1cc(C2CCCCN2S(=O)(=O)c2cccs2)on1)N1CCOCC1 (centres undefined)	SUMO1 PPI mod 43.9 (no result: Scp-1 inhibitor)
Cc1ccc(-n2ncc3c(=O)[nH]c(SCC(=O)N4CCC(C)CC4)nc32)cc1C	SUMO1 PPI mod 41
O=C(NCCc1ccc2c(c1)OCO2)Oc1ccccc1	none (no result: DNMT1 block, STEP block, Scp-1 inhibitor)
O=C1NC[C@@H](Cc2ccc(O)cc2)N(CCc2cc(C(F)(F)F)cc(C(F)(F)F)c2)C1=O	SUMO1 PPI mod 66.7 (no result: DNMT1 block, STEP block, Scp-1 inhibitor)
N=C(N)c1ccc(N=Nc2c(O)ccc3c2[nH]c2ccccc23)cc1	DNMT1 block 50.7, SUMO1 PPI mod 129.2
CC(C)c1onc(C(=O)NCCc2ccccc2)c1[N+](=O)[O-]	none
COc1cccc(CNc2nc(NCC3CC3)nc3ccsc23)c1OC	LMPTP block 59.8 (no result: Scp-1 inhibitor)
Cc1c(N2C(=O)c3ccc4c5c(ccc(c35)C2=O)CC4)c(=O)n(-c2ccccc2)n1C	DNMT1 block 90.4, Scp-1 inhibitor 64.8, LMPTP block 52.5
Oc1ccccc1/C=N/[n+]1ccccc1	Scp-1 inhibitor 103.2
Cc1ccc(CN2[C@@H](c3ccccc3)COCCS2(=O)=O)cc1	none
C=CC[C@H]1C=C[C@@H](C(C(=O)OC)C(=O)OC)CN1C(C)=O	none
CN1/C(=C\C=[N+](C)c2ccccc2)C(C)(C)c2ccccc21	Scp-1 inhibitor 72
CN1CCN(C(=O)C2Cc3c(-c4cccc(F)c4)ccnc3O2)CC1 (centres undefined)	none (no result: Scp-1 inhibitor)
CCOC(=O)/C(=C\C=C1/Sc2cc(OCC)c(OCC)cc2N1CC)C(C)=O	DNMT1 block 93
COc1ccc(NC(=O)CN2C(=O)/C(=C3\SC(=S)N(CCC(=O)O)C3=O)c3ccccc32)cc1	Scp-1 inhibitor 96.6, LMPTP block 85.6
Cc1ccc(S(=O)(=O)c2nnn3c2nc(NCCCN2CCCC2=O)c2ccccc23)cc1C	SUMO1 PPI mod 56
O=c1cc2oc3cc(O)c(O)cc3c(-c3ccccc3[N+](=O)[O-])c-2cc1O	LMPTP block 90.2
Cc1cccc(C)c1NC(=O)C1(C)CSCC(=O)N1Cc1ccco1 (centres undefined)	none (no result: DNMT1 block, STEP block, Scp-1 inhibitor)
CCCCC(=O)N(C)c1c(C)nc2ccc(C(=O)N3CCN(C(=O)c4ccco4)CC3)cn12	none (no result: Scp-1 inhibitor)
CC(=O)C(C(C)=O)C(c1ccccc1)c1nc2ccccc2[nH]c1=O (centres undefined)	none
COc1ccc(-c2noc3c2-c2nc(-c4ccccc4Cl)sc2CC3)cc1	none
COc1ccc(CN2CC(C(=O)N3CC(C)CC(C)C3)CC2=O)cc1 (centres undefined)	none
CCn1cc(C(=O)O)c(=O)c2cc(F)c(N3CCN(C(=S)NC(=O)c4c(OC)cccc4OC)CC3)cc21	LMPTP block 65
Cc1cccn2c(=O)c3cc(C(=O)NCCc4ccccc4)c(=N)n(CCCn4ccnc4)c3nc12	LMPTP block 64.2
COc1ccc(S(=O)(=O)NC(C)C(=O)N2CCCC2)cc1C (centres undefined)	none
CCOc1ccc(N2CC(O)=C(c3nc4ccccc4c(=O)[nH]3)C2=N)cc1	none
Cc1cc(N2CCN(C(C(=O)NC3CCCC3)c3ccco3)CC2)c2ccccc2n1 (centres undefined)	LMPTP block 56 (no result: DNMT1 block, STEP block, Scp-1 inhibitor)
CCN1C(=O)c2cccc3c(N)ccc(c23)C1=O	DNMT1 block 124
C[C@@H]1C[C@H]2[C@@H]3C[C@H](F)C4=CC(=O)C=C[C@]4(C)[C@@]3(Cl)[C@@H](O)C[C@]2(C)[C@H]1C(=O)COC(=O)C(C)(C)C	none
O=C1CC(C(=O)N2CCN(S(=O)(=O)c3cccc(F)c3)CC2)CN1Cc1ccccc1Cl (centres undefined)	none
CCC[n+]1c(C)sc2c3c(ccc21)CCCC3	Scp-1 inhibitor 98
CC(C)(C)NC(=O)C(c1cccc2ccccc12)n1c(=O)c(-c2cc3ccccc3[nH]2)nc2ccccc21 (centres undefined)	none (no result: DNMT1 block, STEP block, Scp-1 inhibitor)
C=CCN(c1nc(C)cc(OC)n1)S(=O)(=O)c1ccccc1	none
Cc1ccc2c(nc3s/c(=C\c4ccc(-c5ccccc5C(=O)O)o4)c(=O)n32)c1C	DNMT1 block 63, Scp-1 inhibitor 76
CC(=O)N/C(=N\c1nc(C)cc(C)n1)Nc1ccc2ccccc2c1	none
O=C1CCCN1CCCNc1nc(NCc2cccs2)nc2ccsc12	LMPTP block 74 (no result: Scp-1 inhibitor)
COCCNC(=O)c1ccc(C2SCC(=O)N2Cc2ccco2)cc1 (centres undefined)	none
